The record followed here is ChEMBL document CHEMBL1145683, “Structure-cytotoxicity relationships of some helenanolide-type sesquiterpene lactones” (J Nat Prod, 1997).

Assay [1] is described as follows: Cytotoxicity against mouse cloned EN2 cells after 72 hrs by MTT assay. Format: functional, cell-based. As to conditions: EN2, 72 h. A digest of the protocol:
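EN2 murine cloned Ehrlich ascites line, grown in suspension in RPMI 1640 with 10% heat-inactivated FBS and used in exponential growth. 500 cells/well, continuous 72 h compound exposure at 37 °C, 5% CO2. Stocks 10 mM in EtOH or DMSO. Read-out: MTT reduction over 3 h 45 min, formazan in DMSO, A550. IC50 is 50% growth inhibition relative to control; mean ± SD, n≥3.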

Assay [2] can be described thus: Cytotoxicity against mouse cloned EN2 cells after 2 hrs by MTT assay. Type of assay: functional, cell-based. Particulars: EN2, 2 h. A digest of the protocol:
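Murine EN2 Ehrlich ascites cells (RPMI 1640, 10% heat-inactivated FBS, exponential growth, >95% trypan blue exclusion), 500 cells/well, exposed 2 h at 37 °C, 5% CO2. Compound washed out in three spin steps, then 72 h further culture. MTT added for 3 h 45 min, formazan dissolved in DMSO, A550 read. IC50 = 50% growth inhibition vs medium-blank-corrected control; mean ± SD, n≥3.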
On the technique in general: Tetrazolium dyes change colour on reduction, which living cells bring about.

The structures appear in SMILES notation. pIC50: −log10 of the molar value. Some results are limits rather than exact numbers.

For `C[C@@H]1C[C@H]2OC(=O)[C@@H](C)[C@H]2[C@H](O)[C@]2(C)C(=O)C=C[C@@H]12`, the pIC50 (in general, the negative decadic logarithm of the IC50, by convention in mol/L) in assay [1] is 5.19; in assay [2], 3.89.

As to `C=C1C(=O)O[C@@H]2C[C@@H](C)[C@@H]3[C@@H](OC(C)=O)C[C@@H](O)[C@@]3(C)C[C@H]12`, the values for the pIC50 in assay [1] and in assay [2] were 4.97 and 3.99, respectively.

Regarding `CC(=O)O[C@H]1[C@@H]2[C@H](C)C(=O)O[C@@H]2C[C@@H](C)[C@@H]2C=CC(=O)[C@]21C`, the pIC50 in assay [1] is 5.46; in assay [2], 4.37.

On to `CC(C)CC(=O)O[C@H]1[C@@H]2[C@H](C)C(=O)O[C@@H]2C[C@@H](C)[C@@H]2C=CC(=O)[C@]21C`, for which the pIC50 in assay [1] was 5.77; in assay [2] it was 4.70.

Take `C=C1C(=O)O[C@@H]2C[C@@H](C)[C@@H]3[C@@H](O)C[C@@H](O)[C@@]3(C)[C@@H](OC(=O)/C(C)=C/C)[C@H]12`: the pIC50 is 4.68 in assay [1] and below 4.00 in assay [2].

`C=C1C(=O)O[C@@H]2C[C@@H](C)[C@@H]3[C@@H](O)C[C@@H](OC(=O)/C(C)=C/C)[C@@]3(C)[C@@H](O)[C@H]12`: the pIC50 in assay [1] is 4.98; in assay [2], 3.94.

Take `C/C=C(\C)C(=O)O[C@H]1[C@@H]2[C@H](C)C(=O)O[C@@H]2C[C@@H](C)[C@@H]2C=CC(=O)[C@]21C`: the pIC50 in assay [1] was 5.59; in assay [2], 4.72.

The compound `C=C1C(=O)O[C@@H]2C[C@@H](C)[C@@H]3[C@@H](O)C[C@@H](O)[C@@]3(C)[C@@H](O)[C@H]12` had a pIC50 in assay [1] of 4.87.

In the case of `C=C1C(=O)O[C@@H]2C[C@@H](C)[C@@H]3C=CC(=O)[C@@]3(C)[C@@H](OC(=O)/C(C)=C/C)[C@H]12`, the pIC50 in assay [1] was 6.00; in assay [2], 5.28.

On to `C=C1C(=O)O[C@H]2C[C@@H](C)[C@@H]3C=CC(=O)[C@@]3(C)[C@H](OC(=O)CC(C)C)[C@H]12`, for which the figures for the pIC50 in assay [1] and in assay [2] were 6.00 and 5.27, respectively.

As to `CC(=O)O[C@H]1C[C@@H](O)[C@]2(C)[C@@H]1[C@H](C)C[C@H]1OC(=O)[C@@H](C)[C@H]1[C@@H]2O`, the pIC50 in assay [1] and in assay [2] was below 4.00 throughout.

Take `C/C=C(\C)C(=O)O[C@H]1[C@@H]2[C@H](C)C(=O)O[C@@H]2C[C@@H](C)[C@@H]2[C@@H](O)CC(=O)[C@]21C`: the pIC50 in assay [1] was 4.12; in assay [2] it was below 4.00.

On to `C=C1C(=O)O[C@@H]2C[C@@H](C)[C@@H]3[C@@H](O)C[C@@H](O)[C@@]3(C)C[C@H]12`, for which, in assay [1], the pIC50 was 4.82.

As for `C=C1C(=O)O[C@@H]2C[C@@H](C)[C@@H]3C=CC(=O)[C@@]3(C)[C@@H](OC(=O)CC(C)C)[C@H]12`, the pIC50 is 6.14 in assay [1] and 5.49 in assay [2].

For the compound `C=C1C(=O)O[C@@H]2C[C@@H](C)[C@@H]3C=CC(=O)[C@@]3(C)[C@@H](OC(C)=O)[C@H]12` [ANGUSTIBALIN], the figures for the pIC50 in assay [1] and in assay [2] were 6.66 and 5.89, respectively.

Take `C=C1C(=O)O[C@@H]2C[C@@H](C)[C@@H]3[C@@H](O)CC(=O)[C@@]3(C)[C@@H](OC(=O)/C(C)=C/C)[C@H]12` [ARNIFOLIN]: the pIC50 in assay [1] was 5.40; in assay [2] it was 4.21.

As for `C=C1C(=O)O[C@H]2C[C@@H](C)[C@@H]3C=CC(=O)[C@@]3(C)[C@@H](OC(C)=O)[C@H]12` [BIGELOVIN], the pIC50 is 6.44 in assay [1] and 5.70 in assay [2].

`C=C1C(=O)O[C@@H]2C[C@@H](C)[C@@H]3[C@@H](OC(C)=O)C[C@@H](O)[C@@]3(C)[C@@H](O)[C@H]12` [CHAMISSONOLIDE]: the pIC50 is 5.12 in assay [1] and 3.97 in assay [2].

Take `C=C1C(=O)O[C@@H]2C[C@@H](C)[C@@H]3C=CC(=O)[C@@]3(C)[C@@H](OC(=O)C(C)C)[C@H]12` [HELENALINISOBUTYRATE]: the negative logarithm of the IC50 (pIC50) in assay [1] is 6.77; in assay [2], 5.89.

Consider `C=C1C(=O)O[C@@H]2C[C@@H](C)[C@@H]3C=CC(=O)[C@@]3(C)[C@@H](O)[C@H]12` [HELENALIN], for which the pIC50 in assay [1] was 6.41; in assay [2] it was 5.62.

With `C=C1C(=O)O[C@H]2C[C@@H](C)[C@@H]3C=CC(=O)[C@@]3(C)[C@H](O)[C@H]12` [MEXICANIN I], the pIC50 in assay [1] is 6.25; in assay [2], 5.57.
